ChEMBL document CHEMBL1150215, “Strychnogucines A and B, two new antiplasmodial bisindole alkaloids from Strychnos icaja” (J Nat Prod, 2001)

Assays:
KB = assay: Cytotoxicity against human KB cells by WST1 assay; format: cell-based
Outline: (§1)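 Cells grown as in earlier work and exposed to samples in 96-well microplates. Viability read by colorimetric assay with the tetrazolium salt WST-1. Emetine and usambarensine base run as reference compounds. Results given as IC50 in μM.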

Plasmodium falciparum [1] = assay: Antiplasmodial activity against chloroquine-sensitive Plasmodium falciparum F32-Tanzania by [3H]hypoxanthine uptake; format: functional, organism-based
Outline: (§2)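 Asexual erythrocytic stages kept in continuous in vitro culture (Trager and Jensen method). Eight 4-fold dilutions per sample, final concentrations 20 μg/mL down to 0.0012 μg/mL, each tested in duplicate. Growth read as [³H]hypoxanthine incorporation (Desjardins method, Mirovsky modification).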

[2] = Selectivity index, ratio of IC50 for human WI38 cells to IC50 for chloroquine-resistant Plasmodium falciparum W2 Indochina; format: toxicity, cell-based, WI-38; settings: WI38 cells versus Plasmodium falciparum W2 Indochina, read-out: Ratio IC50
Outline: (§3)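 SI is cytotoxicity IC50 divided by antiplasmodial IC50. Cytotoxicity was measured on cultured KB cancer cells or WI38 human fibroblasts in microplates by WST-1 tetrazolium colorimetric assay, with emetine and usambarensine as references.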

Plasmodium falciparum [3] = assay: Antiplasmodial activity against chloroquine-resistant Plasmodium falciparum PFB Brazil by [3H]hypoxanthine uptake; format: functional, organism-based
Outline: (§4)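 Continuous asexual erythrocytic P. falciparum culture (Trager and Jensen). Samples tested as eight 4-fold dilutions, final 20 µg/mL down to 0.0012 µg/mL, in duplicate. Growth read by [3H]hypoxanthine incorporation (Desjardins method, Mirovsky modification). IC50 given as mean ± standard deviation. Differences were tested by Student's t-test at p ≤ 0.05.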

Plasmodium falciparum [4] = assay: Antiplasmodial activity against chloroquine-sensitive Plasmodium falciparum FCA 20 Ghana by [3H]hypoxanthine uptake; format: functional, organism-based
Outline: as §2, with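 “modification). Results given as mean ± standard deviation; differences assessed by Student's t-test, p ≤ 0.05.” for “modification).”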

[5] = Selectivity index, ratio of IC50 for human WI38 cells to IC50 for chloroquine-sensitive Plasmodium falciparum FCA 20 Ghana; format: toxicity, cell-based, WI-38; settings: WI38 cells versus Plasmodium falciparum FCA 20 Ghana, read-out: Ratio IC50; outline: as §3
[6] = Cytotoxicity against human WI38 cells by WST1 assay; format: cell-based; settings: WI-38; outline: as §1
[7] = Selectivity index, ratio of IC50 for human KB cells to IC50 for chloroquine-resistant Plasmodium falciparum W2 Indochina; format: toxicity, cell-based; settings: KB cells versus Plasmodium falciparum W2 Indochina, read-out: Ratio IC50; outline: as §3
[8] = Selectivity index, ratio of IC50 for human KB cells to IC50 for chloroquine-sensitive Plasmodium falciparum FCA 20 Ghana; format: toxicity, cell-based; settings: KB cells versus Plasmodium falciparum FCA 20 Ghana, read-out: Ratio IC50; outline: as §3
Plasmodium falciparum [9] = assay: Antiplasmodial activity against chloroquine-resistant Plasmodium falciparum W2 Indochina by [3H]hypoxanthine uptake; format: functional, organism-based; outline: as §4

| Structure (SMILES) | IC50 (KB) | IC50 (Plasmodium falciparum [1]) | IC90 (Plasmodium falciparum [1]) | selectivity ratio [2] | IC50 (Plasmodium falciparum [3]) | IC90 (Plasmodium falciparum [3]) | IC90 (Plasmodium falciparum [4]) | selectivity ratio [5] | IC50 [6] | selectivity ratio [7] | selectivity ratio [8] | IC90 (Plasmodium falciparum [9]) | IC50 (Plasmodium falciparum [4]) |
| --- | --- | --- | --- | --- | --- | --- | --- | --- | --- | --- | --- | --- | --- |
| CC[C@H]1CN2CCc3cc(OC)c(OC)cc3[C@@H]2C[C@@H]1C[C@H]1NCCc2cc(OC)c(OC)cc21 [EMETINE] | 0.056 µM |  |  |  |  |  |  |  |  |  |  |  |  |
| O=C1C[C@@H]2OCC=C3CN4[C@@H](C5=C[C@@H]6[C@@H]7N(C5=O)c5ccccc5[C@@]75CCN7C/C(=C/CO)[C@@H]6C[C@H]75)C[C@]56c7ccccc7N1[C@H]5[C@@H]2[C@H]3C[C@H]46 [STRYCHNOGUCINE B] | > 15 µM | 0.51 µM | 3.23 µM | 182 | 0.202 µM | 1.15 µM | 3.79 µM | 25.1 | 15.5 µM | > 176 | > 24.3 |  |  |
| C/C=C1/CN2[C@@H](C3=C[C@@H]4[C@@H]5N(C3=O)c3ccccc3[C@@]53CCN5C/C(=C/CO)[C@@H]4C[C@H]53)C[C@@]34c5ccccc5N5C(=O)CC=C([C@H]1C[C@H]23)[C@H]54 | 16.2 µM | 1.26 µM | 5.35 µM | 120 | 0.431 µM | 1.64 µM | 4.35 µM | 19.8 | 16.8 µM | 116 | 19.1 | 1.35 µM |  |
| C/C=C1/CN2CCc3c([nH]c4ccccc34)[C@@H]2C[C@@H]1Cc1nccc2c1[nH]c1ccccc12 [USAMBARENSINE] | 9.7 µM |  |  | 7.8 |  |  |  | 3.1 | 4.62 µM | 36.6 | 14.8 |  |  |
| CCN(CC)CCCC(C)Nc1ccnc2cc(Cl)ccc12 (stereo unspecified) [CHLOROQUINE] |  |  | 0.063 µM |  |  | 1.54 µM | 0.119 µM |  |  |  |  | 1.75 µM |  |
| C/C=C1/CN2[C@@H]([C@@H]3C(=O)N4c5ccccc5[C@@]56CCN7CC8=CCO[C@@H]3[C@@H]([C@H]45)[C@H]8C[C@H]76)C[C@@]34c5ccccc5N5C(=O)CC=C([C@H]1C[C@H]23)[C@H]54 [STRYCHNOGUCINE A] |  | 4.81 µM | 9.54 µM |  | 3.2 µM | 9.4 µM | 6.98 µM |  |  |  |  |  | 2.31 µM |
| C/C=C1/CN2CC[C@]34c5ccccc5N5C(=O)C([C@H]6C[C@]78c9ccccc9N9C(=O)C=C[C@@H]([C@H]97)[C@H]7C[C@@H]8N6C/C7=C/C)=C[C@H]([C@H]53)[C@H]1C[C@H]24 [SUNGUCINE] | 6.2 µM |  |  | 0.6 |  |  | 26.3 µM | 0.8 | 6 µM | 0.6 | 0.8 | 33.1 µM |  |
| C/C=C1/CN2[C@@H](C3=C[C@@H]4[C@@H]5N(C3=O)c3ccccc3[C@@]53CCN5C/C(=C/C)[C@@H]4C[C@H]53)C[C@@]34c5ccccc5N5C(=O)CC=C([C@H]1C[C@H]23)[C@H]54 [ISOSUNGUCINE] | 9 µM |  |  | 34.7 |  |  | 7.06 µM | 7 | 9.2 µM | 34 | 6.8 | 1.72 µM |  |
| C=C[C@H]1CN2CC[C@H]1C[C@H]2[C@H](O)c1ccnc2ccc(OC)cc12 [QUININE] |  |  |  |  |  |  | 1.91 µM |  |  |  |  | 1.72 µM |  |
| OC(c1cc(C(F)(F)F)nc2c(C(F)(F)F)cccc12)C1CCCCN1 (stereo unspecified) [MEFLOQUINE] |  |  | 0.354 µM |  | 0.002 µM | 0.006 µM |  |  |  |  |  |  |  |
